Data set [1] deals with Human immunodeficiency virus type 1 reverse transcriptase (Human immunodeficiency virus 1, UniProt Q72547). In words: Inhibition of wild-type HIV1 subtype B reverse transcriptase assessed as incorporation of [3H]dTTP. An outline of the steps:
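Recombinant clade B HIV-1 WT RT p66/p51, co-expressed with protease in E. coli, affinity-purified and active-site titrated. Diphosphate forms assayed on activated calf thymus DNA with [3H]dTTP. Aliquots spotted in duplicate on DE81 discs, washed with ammonium formate pH 8.0 and ethanol, then scintillation counted. IC50 averaged over ≥3 independent experiments.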

The test system of data set [2] is Human immunodeficiency virus 2. Put plainly: Antiviral activity against 100 TCID50 wild-type Human immunodeficiency virus type 2 ROD infected in C8166 cells assessed as inhibition of syncytia formation after 4 days by microscopic analysis. It is filed as functional, organism-based. The settings on record: Human immunodeficiency virus 2, ISOLATE ROD, C8166, 96 h.

The nature of data set [3]: (§1) Cytotoxicity against human CEM cells. It is filed as cell-based, CCRF-CEM. The settings on record: CCRF-CEM (CEM) cells. In a few lines: (§2)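 Mock-infected CEM cells cultured alongside the anti-HIV assay with compound dilutions for 4 days at 37 °C. CC50 is the concentration inhibiting CEM cell proliferation by 50%.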
Data set [4] deals with Human immunodeficiency virus 1. In words: Antiviral activity against HIV1 clade B isolate 2101 infected in human H9 cells assessed as inhibition of viral replication. It is filed as functional, organism-based. Particulars: Human immunodeficiency virus 1, clade B isolate 2101, H9. An outline of the steps: (§3)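 H9 cells infected with HIV-1 clinical isolates of clades A, B, C, D, A/E, F and G, in the presence of graded compound concentrations. EC50 is the concentration reducing viral replication by 50%.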

A further data set relates to Human alphaherpesvirus 2. Put plainly: Antiviral activity against Herpes simplex virus type 2 G infected in HEL cells assessed as inhibition of virus-induced cytopathic effect. It is filed as functional, organism-based. Particulars: Human alphaherpesvirus 2, strain G. An outline of the steps: (§4)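 Confluent HEL cell monolayers inoculated with 100 CCID50 of virus. Compounds added after a 1–2 h adsorption period. Virus-induced cytopathic effect scored microscopically at 3 days post infection as % of untreated controls. EC50 derived from graphical plots.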

Data set [5] is described as follows: Cytotoxicity against human HuH7 cells. In kind it is cell-based. Particulars: Huh-7 cells.
The subject of data set [6] is Human immunodeficiency virus 1. Put plainly: Antiviral activity against HIV1 clade A/E isolate 2165 infected in human H9 cells assessed as inhibition of viral replication. The settings on record: Human immunodeficiency virus 1, clade A/E isolate 2165, H9. It is filed as functional, organism-based. In a few lines:
as §3

Data set [7] can be described thus: Cytotoxicity against human HepAD38 cells. In kind it is cell-based.
For data set [8], the system named is Human immunodeficiency virus 1. In words: Antiviral activity against 125 TCID50 wild type HIV1 LAI infected in human H9 cells assessed as reduction in viral replication measured on day 7 post infection by reverse transcriptase activity. It is filed as functional, organism-based. Particulars: Human immunodeficiency virus 1, LAI, H9, 168 h. In a few lines:
(§5)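 PHA-P-activated PBMC (1.5 × 10^5; donor cells stimulated 3 days with 1 μg/mL PHA-P plus 5 IU/mL IL-2) or H9 cells (5 × 10^5) in RPMI-1640/10% FCS. Cells pre-treated 30 min with graded compound concentrations, then infected with HIV-1 LAI (100 or 125 TCID50). Supernatant RT activity read on day 7. EC50 from quadratic fit of % inhibition; triplicates, PBMC repeated with a second donor.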

The subject of data set [9] is Human alphaherpesvirus 1. In words: Antiviral activity against TK-deficient and ACR-resistant Herpes simplex virus type 1 KOS infected in HEL cells assessed as inhibition of virus-induced cytopathic effect. In kind it is functional, organism-based. Particulars: Human alphaherpesvirus 1, KOS. An outline of the steps:
as §4

The subject of data set [10] is Human immunodeficiency virus 1. Put plainly: Antiviral activity against HIV1 clade C isolate 2914 infected in human H9 cells assessed as inhibition of viral replication. In kind it is functional, organism-based. The settings on record: Human immunodeficiency virus 1, clade C isolate 2914, H9. An outline of the steps:
as §3

Data set [11] deals with Human immunodeficiency virus 1. Put plainly: Antiviral activity against HIV1 clade D isolate 1649 infected in human H9 cells assessed as inhibition of viral replication. In kind it is functional, organism-based. The settings on record: Human immunodeficiency virus 1, clade D isolate 1649, H9. In a few lines: as §3
Data set [12] has as its system Human immunodeficiency virus 1. Put plainly: Antiviral activity against 100 TCID50 wild-type Human immunodeficiency virus 1 3B infected in CEM cells assessed as inhibition of syncytia formation after 4 days by microscopic analysis. In kind it is functional, organism-based. The settings on record: CCRF-CEM, 96 h. An outline of the steps:
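Human CEM cells (~3 × 10^5 cells/cm3) infected with 100 CCID50/mL HIV-1 IIIB and seeded into wells holding compound dilutions. After 4 days at 37 °C, giant-cell (syncytium) formation was scored microscopically. EC50 is the concentration inhibiting syncytia formation by 50%.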

A short description of data set [13]: Cytotoxicity against […]-activated human PBMC on day 7 by MTT assay. In kind it is cell-based. In a few lines: (§6)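 Uninfected PHA-P-activated PBMC and H9 cells exposed to graded compound concentrations. Viability by MTT on day 7. CC50 from quadratic fit of % viability against concentration; triplicates.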
Data set [14] is described as follows: Cytotoxicity against human HEL cells assessed as alteration in cellular morphology by microscopic analysis. It is filed as cell-based. In a few lines:
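Uninfected confluent Vero, CrFK, HEL or HeLa cultures incubated with serial compound dilutions (up to 200 μM) for the same period as the antiviral assays. Minimal toxic concentration is the lowest giving microscopically detectable alteration of cell morphology.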

The test system of a further data set is Vaccinia virus. Put plainly: Antiviral activity against Vaccinia virus infected in HEL cells assessed as inhibition of virus-induced cytopathic effect. In kind it is functional, organism-based. The settings on record: Orthopoxvirus vaccinia. In a few lines:
as §4

In data set [15] the test system is Human immunodeficiency virus 1. In words: Antiviral activity against HIV1 clade C isolate 4110 infected in human H9 cells assessed as inhibition of viral replication. The settings on record: Human immunodeficiency virus 1, clade C isolate 4110, H9. In kind it is functional, organism-based. In a few lines:
as §3

For data set [16], the system named is Hepatitis B virus. Put plainly: Antiviral activity against Hepatitis B virus infected in human HepAD38 cells assessed as reduction in viral DNA level after 6 days by real time quantitative PCR analysis. In kind it is functional, organism-based. The settings on record: HePAD38, 144 h. In a few lines: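 Tetracycline-regulated HepAD38 cells (5 × 10^5) induced after 2–3 days by PBS wash and feeding with medium lacking tetracycline and G418, with or without compound. Medium changed at day 3. Intracellular HBV DNA quantified by TaqMan Q-PCR at day 6 post induction against a full-genome plasmid standard curve, expressed as % of untreated. Actives retested.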

Data set [17] deals with Human immunodeficiency virus 1. In words: Antiviral activity against 6250 TCID50 wild type HIV1 LAI infected in human H9 cells assessed as reduction in viral replication measured on day 7 post infection by reverse transcriptase activity. It is filed as functional, organism-based. Particulars: Human immunodeficiency virus 1, LAI, H9, 168 h. An outline of the steps:
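H9 cells in RPMI-1640/10% FCS given graded compound concentrations, then infected with a high inoculum of 6250 TCID50 HIV-1 LAI. Supernatant reverse transcriptase activity measured on day 7 post infection. EC50 taken as the concentration giving 50% reduction of viral replication.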

Data set [18] deals with Human immunodeficiency virus 1. Put plainly: Antiviral activity against HIV1 clade B isolate 2056 infected in human H9 cells assessed as inhibition of viral replication. In kind it is functional, organism-based. The settings on record: Human immunodeficiency virus 1, clade B isolate 2056, H9. An outline of the steps: as §3
Data set [19] deals with Human immunodeficiency virus 1. Put plainly: Antiviral activity against 100 TCID50 wild type HIV1 LAI infected in human PBMC assessed as reduction in viral replication measured on day 7 post infection by reverse transcriptase activity. It is filed as functional, organism-based. Particulars: Human immunodeficiency virus 1, LAI, 168 h. An outline of the steps:
as §5

Data set [20] deals with Human alphaherpesvirus 1. Put plainly: Antiviral activity against Herpes simplex virus type 1 KOS infected in HEL cells assessed as inhibition of virus-induced cytopathic effect. It is filed as functional, organism-based. Particulars: Human alphaherpesvirus 1, KOS. An outline of the steps:
as §4
In general terms: Damage to the host cells serves as the signal in cytopathic effect assays.

Data set [21] deals with Human immunodeficiency virus 1. Put plainly: Antiviral activity against HIV1 clade A isolate 4113 infected in human H9 cells assessed as inhibition of viral replication. It is filed as functional, organism-based. Particulars: Human immunodeficiency virus 1, clade A isolate 4113, H9. An outline of the steps:
as §3

The subject of data set [22] is Human immunodeficiency virus 1. Put plainly: Antiviral activity against HIV1 clade G isolate 3187 infected in human H9 cells assessed as inhibition of viral replication. It is filed as functional, organism-based. The settings on record: Human immunodeficiency virus 1, clade G isolate 3187, H9. In a few lines:
as §3

Data set [23] in a line: Cytotoxicity against […]-activated human H9 cells on day 7 by MTT assay. It is filed as cell-based. In a few lines:
as §6

The test system of data set [24] is Human immunodeficiency virus 1. Put plainly: Antiviral activity against HIV1 clade F isolate 2338 infected in human H9 cells assessed as inhibition of viral replication. In kind it is functional, organism-based. Particulars: Human immunodeficiency virus 1, clade F isolate 2338, H9. An outline of the steps:
as §3

In data set [25] the test system is Human immunodeficiency virus 1. In words: Antiviral activity against HIV1 clade B isolate 1722 infected in human H9 cells assessed as inhibition of viral replication. It is filed as functional, organism-based. The settings on record: Human immunodeficiency virus 1, clade B isolate 1722, H9. An outline of the steps:
as §3

A further data set concerns CCRF-CEM. The description is as §1. The settings on record: ccrf-cem. It is filed as cell-based. In a few lines:
as §2

Data set [26] has as its system Hepatitis B virus. Put plainly: Antiviral activity against Hepatitis B virus infected in human HuH7 cells assessed as reduction in viral DNA level treated day 3 to day 8 post transfection by real time quantitative PCR analysis. In kind it is functional, organism-based. The settings on record: Huh-7.

Each structure is given as a SMILES string.

In the case of `C[C@H](Cn1cnc2c(N)ncnc21)OCP(=O)(O)OP(=O)(O)OP(=O)(O)O`, in [1], the 50% inhibitory concentration (IC50) (commonly the concentration that inhibits the measured activity by half) is 11.3 µM.
Still for that read-out and setting: the result for `C[C@H](Cn1cnc2c(N)ncnc21)OCP(=O)(S)OP(=O)(O)OP(=O)(O)O` (stereo not given in full) reads 13.9 µM; that for `Nc1ncnc2c1ncn2CCOCP(=O)(O)OP(=O)(O)OP(=O)(O)O`, 7 µM; that for `Nc1ncnc2c1ncn2CCOCP(=O)(S)OP(=O)(O)OP(=O)(O)O` (stereo not given), 6.8 µM.
`C[C@H](Cn1cnc2c(N)ncnc21)OCP(=O)(O)O` [TENOFOVIR ANHYDROUS]: the EC50 (commonly the concentration giving half of the maximal effect) in data set [2] was 7.1 µM; in data set [4], 240 nM; in the data set on Human alphaherpesvirus 2, greater than 200 µM; in data set [6] it was 510 nM; in data set [8], 230 nM; in the data set with Human alphaherpesvirus 1 [9], greater than 200 µM. Besides, the concentration giving a half-maximal response (EC50) in data set [10] was 340 nM; in data set [11], 100 nM; in data set [12], 4.1 µM; in the data set on Vaccinia virus, greater than 200 µM; in data set [15], 830 nM; with Hepatitis B virus [16] it was 2300 nM. Also, the EC50 was 8.3 µM in [17]; 1250 nM in data set [18]; 3.4 µM in data set [19]; greater than 200 µM in the data set with Human alphaherpesvirus 1 [20]; 5.61 µM in [21]; 150 nM in data set [22]. The EC50 in [24] stood at 40 nM; in data set [25], 690 nM. Besides, the figures for the CC50 in data set [3], in data set [5] and in [7] were greater than 250 µM, greater than 150 µM and greater than 150 µM, respectively. For the same molecule, the 50% cytotoxic concentration (CC50) at 7 day in data set [13] and in data set [23] was greater than 100 µM throughout. Moreover, the MCC in [14] is greater than 200 µM.
Turning to `Nc1ncnc2c1ncn2CCOCP(=O)(O)O` [ADEFOVIR], the EC50 in data set [2] was determined as 7 µM; in data set [4], 3510 nM; in the data set on Human alphaherpesvirus 2 it was 20 µM; in [6] it was 320 nM; in data set [8], 1100 nM; in the data set with Human alphaherpesvirus 1 [9] it was 20 µM. In addition, the concentration for a half-maximal effect (EC50) in data set [10] was 1450 nM; in the data set with Hepatitis B virus [26], 6 µM; in [11] it was 320 nM; in [12], 5.5 µM; with Vaccinia virus, greater than 200 µM; in [15], 2740 nM. The EC50 in [17] was 7.9 µM; in data set [18], 1020 nM; in data set [19], 3.2 µM; in the data set on Human alphaherpesvirus 1 [20] it was 89 µM; in [21] it was 17.8 µM; in data set [22], 220 nM. Besides, the EC50 was 190 nM in data set [24] and 1850 nM in [25]. The cytotoxic concentration (CC50) (usually the concentration at which the toxic effect on the cells reaches its halfway point) with CCRF-CEM was 85 µM; in data set [5], greater than 150 µM; in data set [7], greater than 150 µM. The same molecule came in with a half-maximal cytotoxic concentration (CC50) at 7 day in data set [13] greater than 30 µM. The MCC in [14] is greater than 200 µM.

The record behind these values is ChEMBL document CHEMBL1828528, “Acyclic nucleoside thiophosphonates as potent inhibitors of HIV and HBV replication” (Eur J Med Chem, 2011).
